# Reference: paper PMC4263960 (Pediatric blood & cancer, 2013)
# How the values were obtained:
# KT-16 rhabdoid xenograft = assay: PPTP in vivo xenograft testing, KT-16; parameters: species or system mice
# [1] = system: CHLA-79 neuroblastoma xenograft; assay: PPTP in vivo xenograft testing, CHLA-79; parameters: species or system mice
# Ramos-RA1 cell line = assay: DIMSCAN in vitro cytotoxicity testing, Ramos-RA1; type: cell-based
# In short: (§1)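 Test compound incubated with cells of a 24-line pediatric cancer panel for 96 h at 0.1 nM to 1 μM, then assessed by DIMSCAN. Relative IC50 (rIC50) derived per line. Panel comparison value is the panel rIC50 divided by the rIC50 of each cell line.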
# [2] = cited from earlier work
# [3] = system: GBM2 glioblastoma xenograft; assay: PPTP in vivo xenograft testing, GBM2; parameters: species or system mice
# Kasumi-1 cell line = assay: DIMSCAN in vitro cytotoxicity testing, Kasumi-1; type: cell-based
# In short: as §1
# [4] = system: OS-17 osteosarcoma xenograft; assay: PPTP in vivo xenograft testing, OS-17; parameters: species or system mice
# CHLA-90 cell line = assay: DIMSCAN in vitro cytotoxicity testing, CHLA-90; type: cell-based
# In short: as §1
# [5] = system: ALL-8 ALL T-cell xenograft; assay: PPTP in vivo xenograft testing, ALL-8; parameters: species or system mice
# [6] = system: ALL-17 ALL B-precursor xenograft; assay: PPTP in vivo xenograft testing, ALL-17; parameters: species or system mice
# [7] = system: ALL-19 ALL B-precursor xenograft; assay: PPTP in vivo xenograft testing, ALL-19; parameters: species or system mice
# SJ-GBM2 cell line = assay: DIMSCAN in vitro cytotoxicity testing, SJ-GBM2; type: cell-based
# In short: as §1
# CHLA-258 cell line = assay: DIMSCAN in vitro cytotoxicity testing, CHLA-258; type: cell-based; details: 96 h, read-out: rIC50
# In short: as §1
# [8] = 1 mg/kg IP Q4Dx3 repeated at Day 21
# [9] = 1.5 mg/kg IP Q4Dx3 repeated at Day 21
smiles,measurement,setting,value
C=C1C[C@@H]2CC[C@@]34C[C@H]5O[C@H]6[C@@H](O3)[C@H]3O[C@H](CC[C@@H]3O[C@H]6[C@H]5O4)CC(=O)C[C@@H]3[C@@H](OC)[C@@H](C[C@H](O)CN)O[C@H]3C[C@H]3O[C@@H](CC[C@@H]1O2)C[C@@H](C)C3=C [Eribulin],EFS activity,KT-16 rhabdoid xenograft; 1 mg/kg IP,Low (Low activity = EFS T/C <2)
same,Response activity,KT-16 rhabdoid xenograft; 1 mg/kg IP,Low (low activity by a score of <2)
same,T/C volume activity,KT-16 rhabdoid xenograft; 1 mg/kg IP,Low (Low activity = T/C >0.45)
same,EFS T/C,KT-16 rhabdoid xenograft; [8],1.1
same,Median final RTV (CD45%),KT-16 rhabdoid xenograft; [8],>4
same,Time to event,KT-16 rhabdoid xenograft; [8],12.1
same,Tumor volume T/C,"KT-16 rhabdoid xenograft; 1 mg/kg IP, Day 21 or earlier",0.76
same,EFS activity,[1]; 1 mg/kg IP,Low (Low activity = EFS T/C <2)
same,Response activity,[1]; 1 mg/kg IP,Int (intermediate activity by a score of ≥2 but <6)
same,T/C volume activity,[1]; 1 mg/kg IP,Low (Low activity = T/C >0.45)
same,EFS T/C,[1]; [8],1.9
same,Median final RTV (CD45%),[1]; [8],>4
same,Time to event,[1]; [8],13.0
same,Tumor volume T/C,"[1]; 1 mg/kg IP, Day 21 or earlier",0.71
same,IC50,"Ramos-RA1 cell line; 96 h, read-out: rIC50",< 0.1 nM
same,Panel rIC50/Line rIC50,Ramos-RA1 cell line; Ramos-RA1,>2.74
same,Relative in/out%,Ramos-RA1 cell line; Ramos-RA1,−100%
same,Ymin % (observed),Ramos-RA1 cell line; Ramos-RA1,0.00%
same,systemic exposure (AUC),"[2]; humans, 1.4 mg/m^2 dose",approximately 790 ng hour/ml
same,serum half-life,[2]; patients,37.8 h
same,EFS activity,[3]; 1 mg/kg IP,"High (High activity requires: (a) an EFS T/C >2; (b) a significant difference in EFS distributions, and (c) a net reduction in median tumor volume for animals in the treated group at the end of treatment as compared to at treatment initiation)"
same,Response activity,[3]; 1 mg/kg IP,High (A high level of activity is indicated by a score of 6 or more)
same,T/C volume activity,[3]; 1 mg/kg IP,Low (Low activity = T/C >0.45)
same,EFS T/C,[3]; [8],>3.5
same,Median final RTV (CD45%),[3]; [8],0.6
same,Tumor volume T/C,"[3]; 1 mg/kg IP, Day 21 or earlier",1.00
same,IC50,"Kasumi-1 cell line; Homo sapiens, Kasumi 1, 96 h, read-out: rIC50",4.11 nM
same,Panel rIC50/Line rIC50,Kasumi-1 cell line; Kasumi-1,0.07
same,Relative in/out%,Kasumi-1 cell line; Kasumi-1,−86%
same,Ymin % (observed),Kasumi-1 cell line; Kasumi-1,3.92%
same,EFS activity,[4]; 1 mg/kg IP,"High (High activity requires: (a) an EFS T/C >2; (b) a significant difference in EFS distributions, and (c) a net reduction in median tumor volume for animals in the treated group at the end of treatment as compared to at treatment initiation)"
same,Response activity,[4]; 1 mg/kg IP,High (A high level of activity is indicated by a score of 6 or more)
same,T/C volume activity,[4]; 1 mg/kg IP,Int (Intermediate activity = T/C ≤0.45 but >0.15)
same,EFS T/C,[4]; [8],>2.3
same,Median final RTV (CD45%),[4]; [8],0.5
same,Tumor volume T/C,"[4]; 1 mg/kg IP, Day 21 or earlier",0.25
same,IC50,"CHLA-90 cell line; 96 h, read-out: rIC50",1.77 nM
same,Panel rIC50/Line rIC50,CHLA-90 cell line; CHLA-90,0.15
same,Relative in/out%,CHLA-90 cell line; CHLA-90,−67%
same,Ymin % (observed),CHLA-90 cell line; CHLA-90,9.26%
same,EFS activity,[5]; 1.5 mg/kg IP,"High (High activity requires: (a) an EFS T/C >2; (b) a significant difference in EFS distributions, and (c) a net reduction in median tumor volume for animals in the treated group at the end of treatment as compared to at treatment initiation)"
same,Response activity,[5]; 1.5 mg/kg IP,High (A high level of activity is indicated by a score of 6 or more)
same,EFS T/C,[5]; [9],>7.9
same,Median final RTV (CD45%),"[5]; CD45%, 1.5 mg/kg IP",0.0%
same,EFS activity,[6]; 1.5 mg/kg IP,"High (High activity requires: (a) an EFS T/C >2; (b) a significant difference in EFS distributions, and (c) a net reduction in median tumor volume for animals in the treated group at the end of treatment as compared to at treatment initiation)"
same,Response activity,[6]; 1.5 mg/kg IP,High (A high level of activity is indicated by a score of 6 or more)
same,EFS T/C,[6]; [9],>5.3
same,Median final RTV (CD45%),"[6]; CD45%, 1.5 mg/kg IP",0.0%
same,EFS activity,[7]; 1.5 mg/kg IP,"High (High activity requires: (a) an EFS T/C >2; (b) a significant difference in EFS distributions, and (c) a net reduction in median tumor volume for animals in the treated group at the end of treatment as compared to at treatment initiation)"
same,Response activity,[7]; 1.5 mg/kg IP,High (A high level of activity is indicated by a score of 6 or more)
same,EFS T/C,[7]; [9],>8.4
same,Median final RTV (CD45%),"[7]; CD45%, 1.5 mg/kg IP",0.0%
same,IC50,"SJ-GBM2 cell line; 96 h, read-out: rIC50",0.51 nM
same,Panel rIC50/Line rIC50,SJ-GBM2 cell line; SJ-GBM2,0.53
same,Relative in/out%,SJ-GBM2 cell line; SJ-GBM2,−95%
same,Ymin % (observed),SJ-GBM2 cell line; SJ-GBM2,0.46%
same,IC50,CHLA-258 cell line,0.5 nM
